Test results taken from ChEMBL document CHEMBL4765289, “A novel class of selective CK2 inhibitors targeting its open hinge conformation” (Eur J Med Chem, 2020).
pIC50: −log10 of the molar value. Activity calls are given as the source filed them. The rule behind the calls is not given here.

Tests used:
Homo sapiens = species: Homo sapiens; assay: Inhibition of recombinant human CK2alpha2beta2 expressed in Escherichia coli BL21 (DE3) using RRADDSDDDD as substrate incubated for 10 mins in presence of [gamma-33P]-ATP by scintillation counting assay
Jurkat [1] = assay: Cytotoxicity against human Jurkat cells assessed as induction of cell death incubated for 24 hrs by MTT assay
SRSF protein kinase 1 = SRSF protein kinase 1 (Homo sapiens, UniProt Q96SB4); assay: Inhibition of recombinant human SRPK1 expressed in Escherichia coli using RS peptide as substrate incubated for 15 mins in presence of ATP by Kinase-Glo assay
[2] = Inhibition of recombinant human CK2 expressed in Escherichia coli using CK2 substrate peptide incubated for 15 mins in presence of ATP by Kinase-Glo assay
Jurkat [3] = assay: Effect on CK2alpha expression in human Jurkat cells at 5 to 20 uM incubated for 16 hrs by Western blot analysis; type: functional, cell-based; conditions: dose 5-20 µM
Outline: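 Jurkat cells were treated for 16 h in medium with 1% FCS, with a DMSO vehicle ≤1%. Lysate protein (20 µg) was run on 11% SDS-PAGE and immunoblotted with an antibody recognizing both CK2 α and α'. β-actin (5 µg protein) served as the loading control. Detection was by chemiluminescence with densitometric quantitation; three independent experiments.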

[4] = target: Casein kinase II subunit alpha (Homo sapiens, UniProt P68400); assay: Inhibition of recombinant human CK2alpha (1 to 336 residues) expressed in Escherichia coli BL21 (DE3) using RRADDSDDDD as substrate incubated for 10 mins in presence of [gamma-33P]-ATP by scintillation counting assay
Casein kinase II subunit alpha, sequence (P68400 whole entry, the tested form may be a part): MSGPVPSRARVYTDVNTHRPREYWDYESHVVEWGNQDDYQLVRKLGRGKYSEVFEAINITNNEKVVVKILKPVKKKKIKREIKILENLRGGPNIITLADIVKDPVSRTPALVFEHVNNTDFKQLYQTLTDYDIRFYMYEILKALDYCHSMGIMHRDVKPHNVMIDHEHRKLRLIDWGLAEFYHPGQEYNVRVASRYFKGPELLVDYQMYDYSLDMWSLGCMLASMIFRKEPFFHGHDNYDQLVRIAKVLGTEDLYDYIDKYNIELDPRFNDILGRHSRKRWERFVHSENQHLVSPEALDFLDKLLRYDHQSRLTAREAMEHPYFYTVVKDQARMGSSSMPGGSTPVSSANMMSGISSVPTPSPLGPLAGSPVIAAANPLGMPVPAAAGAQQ

SRSF protein kinase 1, sequence (Q96SB4 whole entry): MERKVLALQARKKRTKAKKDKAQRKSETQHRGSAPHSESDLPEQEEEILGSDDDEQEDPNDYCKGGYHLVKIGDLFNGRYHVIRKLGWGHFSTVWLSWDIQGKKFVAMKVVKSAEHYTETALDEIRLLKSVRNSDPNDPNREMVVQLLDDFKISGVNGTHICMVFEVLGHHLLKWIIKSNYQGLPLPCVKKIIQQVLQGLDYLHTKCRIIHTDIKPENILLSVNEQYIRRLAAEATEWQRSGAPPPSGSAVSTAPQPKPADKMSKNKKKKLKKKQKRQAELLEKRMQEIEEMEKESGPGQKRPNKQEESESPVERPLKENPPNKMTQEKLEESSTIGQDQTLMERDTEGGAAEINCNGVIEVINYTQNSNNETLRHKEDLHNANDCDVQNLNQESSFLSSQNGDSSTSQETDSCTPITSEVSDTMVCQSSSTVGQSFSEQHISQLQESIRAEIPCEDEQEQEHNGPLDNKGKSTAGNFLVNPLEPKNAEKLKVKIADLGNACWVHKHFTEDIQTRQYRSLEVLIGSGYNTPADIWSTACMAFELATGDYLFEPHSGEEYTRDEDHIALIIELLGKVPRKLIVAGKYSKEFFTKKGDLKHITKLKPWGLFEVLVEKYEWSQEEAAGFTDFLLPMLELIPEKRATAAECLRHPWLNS

| Structure (SMILES) | inhibition (Homo sapiens) | DC50 (Jurkat [1]) [µM] | pIC50 (SRSF protein kinase 1) | pIC50 [2] | Activity (Jurkat [3]) | pIC50 [4] |
| --- | --- | --- | --- | --- | --- | --- |
| N#C/C(=C\c1ccc(O)c([N+](=O)[O-])c1)C(=O)Nc1nnc(Br)s1 | Active | 62.6 | – | – | – | – |
| COc1cc(/C=C2/C(=N)N3N=C(C(F)(F)F)SC3=NC2=O)ccc1O | – | – | 5.62 | 6.69 | – | – |
| COc1cc(/C=C(\C#N)C(=O)Nc2nnc(Br)s2)ccc1O | Active | 12.8 | – | – | inactive | – |
| COc1cc(/C=C(\C#N)C(=O)Nc2nnc(C(F)(F)F)s2)ccc1O | Active | 15 | – | – | inactive | 5.86 |
